Measured values taken from ChEMBL document CHEMBL4513216, “Probing the Open Global Health Chemical Diversity Library for Multistage-Active Starting Points for Next-Generation Antimalarials” (ACS Infect Dis, 2020).

Experiment: Toxicity liver stage against HepG2, at 10uM
Format: cell-based
Parameters: test concentration 10 uM, cell line HepG2-A16-CD81EGFP
Conditions: human, HepG2-A16-CD81EGFP cells; read-out: INHIBITION
Method in brief: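 Uninfected HepG2-A16-CD81EGFP cells, 3 × 10^3 per well, 1536-well, plated on prespotted compound at 10 μM final, parasite-free screening media added to match infected plates; puromycin 10 μM positive, DMSO 0.5% negative; run in parallel with 48 h PbLuc assay at 37 °C, 5% CO2; viability by CellTiter-Glo luminescence, normalized to controls.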

Structure (SMILES)	cytotoxicity at 10 µM [%]
Cc1cc2c(N3CCCC(OCc4cccnc4)C3)ncnc2s1 (stereo not given)	39
Cc1nn(C)c(C)c1-c1ccnc(N2CCCN(CC(C)C)CC2)n1	5.78
Cc1cnc(CCN(C)C(=O)c2cccc(C)c2O)s1	-2.48
CC(Cn1cccn1)NC(=O)Cc1csc(C(C)C)n1 (stereo not given)	-8.57
Cc1ccc(OC2(C(=O)O)CCN(C(=O)c3cccs3)CC2)cn1	0.92
COc1ccccc1OCCN(C)c1cc(C)nc(N)n1	10.4
Cc1nc2cc(C(=O)N3CCn4c(nnc4C4CC4)C3)ccc2s1	-1.41
Cc1cc(N2CCN(C(=O)[C@@H]3C[C@H]4C=C[C@@H]3C4)CC2)cc(C)n1	-7.62
COCCN1CCC12CCN(C(=O)c1ccc3[nH]ccc3c1)C2 (stereo not given)	-82.6
COc1c(C(=O)NCC(C)C)nnn1Cc1ccccc1	12
Cc1nn(C)c(C)c1C1SCC(=O)Nc2c1c(O)nn2C(C)C (stereo not given)	-6.82
COC(=O)c1ccc(OC)c(CN2CCN(CC(C)C)C(=O)C2C)c1 (stereo not given)	-20.3
COc1nc2c(cc1C(=O)NCCCc1csc(N)n1)CCC2	3.63
CCCN1CCCC2(CCN(S(=O)(=O)N3CCC(OC)CC3)C2)C1=O (stereo not given)	1.48
COc1ccccc1C1CNCCN1C(=O)c1ccc(F)cc1 (stereo not given)	0.57
CC(C)C1CN(Cc2nccn2C)CCC(=O)N1CC1CC1 (stereo not given)	-13.7
CCc1cnc(CN(C)C2CCN(CC(=O)Nc3cc(C)on3)C2)o1 (stereo not given)	0.2
COc1cccc(C2(C(=O)NC3CCc4nccn4C3)CCCC2)c1 (stereo not given)	2.74
CC(C)C(NC(=O)c1ccc(N2CCOCC2)nc1)c1cccs1 (stereo not given)	-44
N#Cc1ccc(CC(=O)N2CCCC(n3cccn3)C2)cc1 (stereo not given)	-1.95
Cc1cn2c(n1)CCC(NC(=O)CCCn1cncn1)C2 (stereo not given)	-9.12
CN1CCN(C[C@@H]2CN(C(=O)c3ccccc3C#N)C[C@@H]2CO)CC1	-24.7

Structure (SMILES)	cytotoxicity at 10 µM [%]
CN(Cc1cnc2ccccc2c1)C(=O)C(c1ccccc1F)N(C)C (stereo not given)	-6.88
Cc1ccc2cc(C3(O)CCN(C(=O)[C@@H]4CCCCN4)CC3)ccc2n1	-0.456
CC[C@@H]1N(CC2CC2)CCC[C@]12CCC(=O)N2CCOC	-5.15
CC(Cc1ccsc1)NC(=O)c1cc(N2CCNC2=O)ccc1F (stereo not given)	-4.62
COc1cc(N2CC[C@H](O)[C@@H]2Cc2cccnc2)ncn1	-71.8
CN1CCOC(C(=O)N(C)c2ccc3c(c2)CCO3)C1 (stereo not given)	-45.4
O=C(O)c1ccnc(SCc2ccccc2)c1	-9.98
Cn1ccnc1C1c2nc[nH]c2CCN1Cc1cccnc1 (stereo not given)	0.0371
CC(C)[C@H]1CN(c2ccnc(N)n2)C[C@@H]1NC(=O)C1(C#N)CCOCC1	-2.8
CCNC(=O)C1(Cc2cc(-c3ccccc3)no2)CCCN(C(C)=O)C1 (stereo not given)	15.9
CN(Cc1ccco1)Cc1ccccc1CNC(=O)c1ccc[nH]1	-4.11
COCCN1CCC1c1cc(NC2CCCC2)nc(C)n1 (stereo not given)	0.994
CCn1c(C)nnc1SCCNC(=O)c1cccc2ccnn12	-54.6
CN(C)C(CNS(=O)(=O)c1cc(F)ccc1F)c1cccn1C (stereo not given)	1.33
Cc1nn2cnnc2c(C)c1CCC(=O)Nc1nnc(C2CC2)s1	-2.89
COc1ncccc1C(=O)N1CCC(Nc2ccc(C)nn2)CC1	-18.1
Cn1cc(C2(C)CN(Cc3ccc(N4CCCC4)nc3)CCO2)cn1 (stereo not given)	8.32
Cn1ccc(C(=O)NC2CCC23CCN(C(=O)C2CCOCC2)CC3)c1 (stereo not given)	-81.4
CN(CCCC1CCCO1)C(=O)c1cccc(C#N)c1 (stereo not given)	-7.52
CC(C)C(C)NC(=O)c1cc(Br)c2c(c1)OCCO2 (stereo not given)	-9.89
CC(=O)NCc1ccc(C(=O)N2CCCCC2Cn2cccn2)o1 (stereo not given)	-4.22
Cc1cccc(N2CC[C@@H]3CN(C(=O)c4ccco4)CCO[C@@H]3C2)n1	10.5

Structure (SMILES)	cytotoxicity at 10 µM [%]
COc1cccc([C@@]2(O)CC[C@@H]3CN(C(=O)c4cn(C)nc4C)C[C@@H]32)c1	3.51
Fc1cccc(CN2CCC(c3noc(-c4ccncc4)n3)CC2)c1F	-6.21
Cc1cnc(N2C[C@@H]3CCN(CC(=O)N(C)C)C(=O)[C@H]3C2)nc1	-19
CN(CCn1cnnc1)C(=O)c1ccnc(OC2CCC2)c1	5.1
N#Cc1ccc(CNC2CCN(CCc3ccncc3)CC2)cc1	-5.03
COc1cccc(N2CC3(CCN(c4cnccn4)C3)CC2=O)c1 (stereo not given)	0.0227
O=C1CO[C@@H]2CN(CC3CCOCC3)C[C@H]2N1CC1CC1	1.57
Cn1nccc1C(=O)N1CCN(C(=O)C2CCC2)[C@@H]2CS(=O)(=O)C[C@@H]21	4.86
OC(COCc1cccs1)CSc1nnc2ccccn12 (stereo not given)	1.66
Cc1cc(C(=O)NCC2(N(C)C)CCCC2)c(C)n1-c1cccnc1	-8.41
CC(C)N1C[C@H](O)C[C@H]1c1nc(-c2ccc(OC(F)(F)F)cc2)no1	-3.72
CS(=O)(=O)NC(=O)CCc1cccc(OC2CCCC2)c1	-5.01
O=C(Cc1ccc2c(c1)OCO2)N1CCN(c2ccccc2Cl)C(=O)C1	-0.874
O=C(COc1ccccc1)NCCNC(=O)c1scnc1Cl	-4.83
Cc1ccc(C)c2c(O)cc(CN[C@H]3CCCCNC3=O)nc12	5.63
COc1ccccc1[C@@H]1CN(C(=O)Cc2csc(C)n2)C[C@H]1C(=O)O	-8.25
CC(C)c1noc(CCCC(=O)NC(C)c2ccccn2)n1 (stereo not given)	-4.36
CC(C)n1cnnc1CN(C)Cc1ccc(CO)o1	3.68
O=C(NCCc1cccs1)[C@H]1CO[C@H]2CCNC[C@H]2C1	2.11
COc1ncnc(N)c1CNCCOc1ccccc1Cl	6.24
CC(C)NC(=O)Cn1ccc2c(Cl)cccc21	7.46
COc1ccc(C[C@H]2CN(C(=O)c3cscn3)CC[C@@H]2OC)cc1	7.71

Structure (SMILES)	cytotoxicity at 10 µM [%]
O=c1c(NCCOCCO)c(N2CCN(c3ccccc3)CC2)c1=O	-5.64
Cc1ccc(CN2CC[C@H]3CO[C@H](CN4CCCC4)[C@H]3C2)o1	-115
CCN1CC[C@@]2(C(=O)N3CCOCC3)CCN(C(=O)C(C)C)CC[C@@H]12	-11.5
Cc1nc(C(=O)N2CCCC(c3nc(C(C)C)cs3)C2)c[nH]1 (stereo not given)	-41.7
Cc1cnn(CC2CCCCN2C(=O)Cn2nc(C)c(Cl)c2C)c1 (stereo not given)	-6.24
OCCCN1CCCC1c1ccc(Br)cc1 (stereo not given)	2.94
CC(CNCc1ccc(F)cc1)Oc1ccccn1 (stereo not given)	6.97
COc1cccc2c1OCC(C(=O)N1CCSCC1)C2 (stereo not given)	1.88
OC(c1ccccn1)C1CCN(Cc2cc3n(n2)CCCNC3)CC1 (stereo not given)	6.89
CC(C)CC(=O)N(C)CC(=O)Nc1ccc(Br)cn1	-1.43
O=C(NCCCN1CCOCC1)c1cccc(OCc2ccccc2)c1	-4.87
Cc1cnc(CN(C)C2CCN(Cc3nccn3C)C2)o1 (stereo not given)	-7.03
C[S+]([O-])c1nncn1CC(=O)c1ccc2c(c1)CCO2 (stereo not given)	-2.85
Cc1nc2c(c(N3CCCOCC3)n1)CCN(C(=O)N1CCCC1)CC2	9.2
COc1ccc(CCC(=O)NCCC2CCCO2)cc1Br (stereo not given)	2.6
Cn1cc(-c2ncc3c(c2C(=O)O)CCN(CC2CCOC2)C3)cn1 (stereo not given)	-94.6
CCCC1(CO)CCCN(c2ncnc3c2c(C)nn3C)C1 (stereo not given)	2.72
Cn1ccnc1CN1C[C@@H](CN2CCCC2)[C@@H](CO)C1	4.34
N#Cc1ccc(NCCC(=O)N2CCCc3ccccc32)nc1	-1.33
CN(C)C(=O)Cn1cc(C#N)c(=O)c2cc(Br)ccc21	15.7
CN(C[C@@H]1CCC[C@@H]2CN(Cc3cccnc3)C[C@@H]21)C1CC1	8.01
CCn1ncc2[nH]c(-c3ccc(OC)c(COC)c3)nc21	6.34

Structure (SMILES)	cytotoxicity at 10 µM [%]
O=C(NCCc1cc(=O)[nH]cn1)c1[nH]nc2c1CCCC2	2.22
CN1CCN(C(=O)N2CCC3(CCCN(C4CCOCC4)C3=O)C2)CC1 (stereo not given)	-129
O=S1(=O)CCC(CNc2cc(-c3ccccc3)nc3ccnn23)C1 (stereo not given)	61.2
CN(CC(=O)NCC1CCCCC1)S(=O)(=O)c1cccnc1	3.82
CC(C)CC(O)C1CCN(C(=O)c2ccc(C(F)(F)F)nc2O)CC1 (stereo not given)	2.5
CCNc1c(NC(=O)NCCOC)c(=O)oc2ccccc12	-2.89
CNc1cncc(C2CCCN2Cc2ccn(C)n2)n1 (stereo not given)	-6.88
COCc1nc(N(C)C)ncc1C(=O)Nc1ccn(C)n1	-0.782
CCc1nc(CN2CCCN(C(=O)C3CCOCC3)CC2)cs1	-8.11
CC(=O)c1cc(C(=O)N2CCN(C)Cc3ccccc32)n(C)c1	7.85
CCC(CC)CN1CCC2(CCCN(c3ncccn3)C2)C1 (stereo not given)	-83.5
O=C(c1cscn1)N1CCC2(CN(Cc3ccncc3)C2)C1	6.82
Cc1cc(C)c2c(OCC(=O)NCC(O)C(F)(F)F)nn(C)c2n1 (stereo not given)	1.3
CCc1nnc2n1CCN(C(=O)c1cnc3c(cnn3C(C)C)c1)C2	-7.58
Cc1cccc(C(=O)NCCNCC2CNc3ccnn3C2)c1 (stereo not given)	-0.00278
O=C1N(Cc2cccnc2)CCC12CCCN(c1ncccn1)C2 (stereo not given)	-10.9
Cc1n[nH]c(C)c1CCNC(=O)C1CCCN(Cc2ccco2)C1 (stereo not given)	-6.23
Cc1noc(C)c1CN(C)C(=O)COc1cccc(C#N)c1	5.3
CCN1CCn2c(C)cnc2C12CCN(C(=O)c1cscn1)CC2	6.59
Cc1nc(C2CCCN2Cc2cc(Cl)c3c(c2)OCCO3)no1 (stereo not given)	7.1
c1ccc(CN2Cc3[nH]nc(COc4cccnc4)c3C2)nc1	-109
O=C(NCCNc1ncccn1)N1CCN(C2CCCC2)CC1	-10
